≈ marks a conversion by molar mass, not a printed value. Calls of active or inactive are those of the source. The rule behind the calls is not given here.
Assays:
Type in all cases: functional
Escherichia coli [1] = assay: Antibacterial activity against Escherichia coli X580 at 4 mg/ml by hole plate method; details: for zone of inhibition at 4000 µg/mL: read-out: IZ
In short: (§1)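 Hole-plate assay on bioassay plates seeded with the test organism. Compounds at 4 mg/ml in 7:3 DMSO/H2O were loaded into wells and incubated overnight at 37 °C. Inhibition zone diameters were then measured.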

Staphylococcus aureus [2] = assay: Antibacterial activity against Staphylococcus aureus NCTC 6571 at 4 mg/ml by hole plate method; details: for zone of inhibition at 4000 µg/mL: read-out: IZ; in short: as §1
Staphylococcus aureus [3] = assay: Antibacterial activity against Staphylococcus aureus NCTC 6571 by serial dilution
In short: (§2)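 MIC estimated by serial dilution of compound, each dilution assayed by the hole-plate method (overnight, 37 °C). The end point is the dilution at which no inhibition zone is obtained.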

Staphylococcus aureus [4] = assay: Antibacterial activity against Staphylococcus aureus NCTC 6571 at 4 mg/ml by hole plate method relative to cephalosporin C
In short: (§3)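 Hole-plate diffusion: compound solutions at 4 mg/ml (7:3 DMSO/H2O) were placed in wells and incubated overnight at 37 °C. Inhibition zone diameters were measured, and potency was expressed as zone size per mg/ml relative to standards prepared with cephalosporin C.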

Escherichia coli [5] = assay: Antibacterial activity against Escherichia coli X580 at 4 mg/ml by hole plate method relative to cephalosporin C; in short: as §3
Escherichia coli [6] = assay: Antibacterial activity against Escherichia coli X580 by serial dilution; in short: as §2

Row | MIC (Staphylococcus aureus [3]) [µg/mL] | MIC (Escherichia coli [6]) [µg/mL] | Structure (SMILES) | zone of inhibition at 4000 µg/mL (Escherichia coli [1]) [mm] | zone of inhibition at 4000 µg/mL (Staphylococcus aureus [2]) [mm] | Activity (Staphylococcus aureus [4]) [millimeter/mg/ml] | Activity (Escherichia coli [5]) [millimeter/mg/ml] | Activity (Staphylococcus aureus [2]) | Activity (Escherichia coli [1])
1 | 4000 (≈ 13800 µM) | 500 (≈ 1730 µM) | C=CCNC(=O)C(C)(C)C(O)CCCCc1ccccc1 (racemic) | 23 | 17 | 0.08 | 0.01 |  | 
2 |  | 1000 (≈ 3920 µM) | C=CCNC(=O)C(C)(C)C(O)CCCCCCC (centres undefined) | 22 |  |  | 0.01 | inactive | 
3 |  |  | C=CCNC(=O)C(C)(C)C(O)Cc1ccccc1 (centres undefined) |  |  |  |  | inactive | inactive
4 |  |  | CC(C)(C(=O)NCc1ccc(Br)cc1)C(O)c1ccccc1 (centres undefined) |  |  |  |  | inactive | inactive
5 |  |  | C=CCNC(=O)C(C)(C)C1(O)CCCCC1 |  |  |  |  | inactive | inactive
6 |  |  | C#CCNC(=O)C(C)(C)C(O)c1ccccc1 (centres undefined) | 15 |  |  | 0.003 | inactive | 
7 |  |  | CC(C)(C(N)=O)C(O)/C=C/c1ccccc1 (centres undefined) |  |  |  |  | inactive | inactive
8 |  | 500 (≈ 1490 µM) | C=CCNC(=O)C(C)(C)C(O)c1ccccc1/C=C/c1ccccc1 (centres undefined) | 20 | 14 | 0.06 | 0.01 |  | 
9 |  | 1000 (≈ 3860 µM) | C/C(=C/C=C/c1ccccc1)C(O)C(C)(C)C(N)=O (centres undefined) | 28 | 14 | 0.05 | 0.03 |  | 
10 |  |  | CCCNC(=O)C(C)(C)C(O)c1ccccc1 (centres undefined) |  |  |  |  | inactive | inactive
11 |  |  | C=CCNC(=O)C(C)(C)C(O)c1ccccc1 (racemic) |  |  |  |  | inactive | inactive
12 |  | 500 (≈ 1760 µM) | CC(C)(C(=O)NCc1ccccc1)C(O)c1ccccc1 (centres undefined) | 17 |  |  | 0.005 | inactive | 

— ChEMBL document CHEMBL1155014, “On the antibiotic activity of oxazolomycin” (2008)
